Results on eight molecules are retold here after publication PMC12046972 (ChemMedChem, 2025).

Data set [1] concerns the target T1, SHIP2 (Homo sapiens, UniProt O15357).
T1 sequence (O15357 1-1258): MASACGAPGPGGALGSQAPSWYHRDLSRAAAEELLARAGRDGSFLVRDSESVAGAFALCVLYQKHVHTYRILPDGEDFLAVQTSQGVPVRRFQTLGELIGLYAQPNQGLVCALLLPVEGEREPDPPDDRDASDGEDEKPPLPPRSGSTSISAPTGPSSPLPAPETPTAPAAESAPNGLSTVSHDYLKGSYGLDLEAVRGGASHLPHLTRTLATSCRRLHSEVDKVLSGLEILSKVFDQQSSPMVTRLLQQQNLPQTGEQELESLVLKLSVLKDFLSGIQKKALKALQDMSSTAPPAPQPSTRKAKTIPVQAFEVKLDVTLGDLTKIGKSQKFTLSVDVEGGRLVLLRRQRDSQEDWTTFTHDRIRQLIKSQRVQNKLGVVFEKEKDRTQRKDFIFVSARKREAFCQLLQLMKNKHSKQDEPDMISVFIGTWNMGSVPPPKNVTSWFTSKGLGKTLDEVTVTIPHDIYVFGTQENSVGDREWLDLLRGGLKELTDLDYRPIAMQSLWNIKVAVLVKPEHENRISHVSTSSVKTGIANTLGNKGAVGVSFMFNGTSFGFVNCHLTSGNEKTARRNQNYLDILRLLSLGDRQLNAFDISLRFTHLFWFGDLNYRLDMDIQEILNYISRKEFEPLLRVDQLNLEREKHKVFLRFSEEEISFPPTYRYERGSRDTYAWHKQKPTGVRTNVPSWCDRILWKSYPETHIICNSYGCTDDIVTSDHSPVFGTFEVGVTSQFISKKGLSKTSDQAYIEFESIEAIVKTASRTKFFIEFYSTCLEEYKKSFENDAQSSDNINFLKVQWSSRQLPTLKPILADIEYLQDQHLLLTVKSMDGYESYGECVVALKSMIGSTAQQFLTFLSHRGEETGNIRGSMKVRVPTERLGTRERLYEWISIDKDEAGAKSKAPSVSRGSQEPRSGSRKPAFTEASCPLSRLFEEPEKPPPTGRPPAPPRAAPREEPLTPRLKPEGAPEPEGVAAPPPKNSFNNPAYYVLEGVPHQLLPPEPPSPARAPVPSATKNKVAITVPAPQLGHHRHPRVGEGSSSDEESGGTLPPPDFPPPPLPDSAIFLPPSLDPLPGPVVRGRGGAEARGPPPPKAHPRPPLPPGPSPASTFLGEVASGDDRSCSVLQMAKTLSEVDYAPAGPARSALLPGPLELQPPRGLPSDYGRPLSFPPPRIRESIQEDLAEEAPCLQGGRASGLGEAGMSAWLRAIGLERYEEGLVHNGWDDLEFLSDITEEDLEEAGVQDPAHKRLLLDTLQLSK
Nature of the data set: malachite green assay for phosphatase activity, SHIP2. The class given is biochemical. The following applies: compounds evaluated at 1 mM, described in words. The gist of the method: (§1)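 Phosphate released from C8-PI(3,4,5)P3 (short-chain substrate used to avoid micelles) measured by malachite green colorimetric readout. Reactions contained only SHIP enzyme, buffer and substrate, with no surfactant. Test compounds were tested at 1 mM from DMSO/buffer mixtures. Values are means of at least 3 measurements, with standard deviation.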

Data set [2] deals with T2, SHIP1 (Homo sapiens, UniProt Q92835).
T2 sequence (Q92835 1-1189): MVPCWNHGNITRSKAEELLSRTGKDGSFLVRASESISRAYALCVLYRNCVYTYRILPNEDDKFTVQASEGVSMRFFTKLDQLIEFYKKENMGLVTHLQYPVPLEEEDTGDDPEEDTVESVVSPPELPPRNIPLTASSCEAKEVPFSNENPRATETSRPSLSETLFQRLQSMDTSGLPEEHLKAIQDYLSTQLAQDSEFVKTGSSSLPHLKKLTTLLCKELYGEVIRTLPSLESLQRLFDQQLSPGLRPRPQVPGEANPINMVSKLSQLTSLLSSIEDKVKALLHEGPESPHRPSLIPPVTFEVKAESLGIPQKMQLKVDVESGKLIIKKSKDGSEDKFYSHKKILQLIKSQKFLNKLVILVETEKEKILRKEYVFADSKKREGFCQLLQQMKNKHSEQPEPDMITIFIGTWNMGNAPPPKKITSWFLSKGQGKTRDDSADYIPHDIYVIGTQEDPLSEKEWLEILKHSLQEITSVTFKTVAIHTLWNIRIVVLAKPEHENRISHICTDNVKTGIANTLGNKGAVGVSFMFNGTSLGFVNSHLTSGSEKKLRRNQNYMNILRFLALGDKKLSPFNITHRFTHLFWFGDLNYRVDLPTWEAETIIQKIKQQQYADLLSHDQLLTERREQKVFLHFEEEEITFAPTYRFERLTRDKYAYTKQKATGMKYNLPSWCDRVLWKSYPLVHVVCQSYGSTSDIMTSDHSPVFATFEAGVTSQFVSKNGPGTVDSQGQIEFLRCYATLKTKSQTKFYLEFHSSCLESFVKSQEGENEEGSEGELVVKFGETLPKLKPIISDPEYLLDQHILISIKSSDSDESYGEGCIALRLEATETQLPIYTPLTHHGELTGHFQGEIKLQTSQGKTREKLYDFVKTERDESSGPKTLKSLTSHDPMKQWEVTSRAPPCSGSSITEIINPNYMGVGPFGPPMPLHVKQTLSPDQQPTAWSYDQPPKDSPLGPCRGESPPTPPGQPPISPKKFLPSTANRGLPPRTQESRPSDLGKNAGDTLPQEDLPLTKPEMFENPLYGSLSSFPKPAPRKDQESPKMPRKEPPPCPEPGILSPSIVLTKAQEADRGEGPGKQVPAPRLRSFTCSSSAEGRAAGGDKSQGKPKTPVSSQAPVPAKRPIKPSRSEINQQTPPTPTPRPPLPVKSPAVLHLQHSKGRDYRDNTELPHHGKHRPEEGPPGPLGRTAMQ
The note with it: read-out: IC50 for SHIP1; cited from earlier work.

For data set [3], the target named is T2, SHIP1. In words: fluorescence polarization. Type of data set: biochemical. The note with it: general statement in the docking discussion. A general note: Fluorescence polarisation rises when a labelled molecule tumbles more slowly, as on binding a larger partner.
The target in data set [4] is T1, SHIP2. The following applies: ref 19a; cited from earlier work.
For a further data set, the system named is microglial cell lines. The following applies: a number of microglial cell lines; cited from earlier work.
Another data set in a line: solubility in DMSO. The note with it: in words.
Data set [5] concerns the target T2, SHIP1. Nature of the data set: malachite green assay for phosphatase activity, SHIP1. Type of data set: biochemical. The following applies: described in words; for selectivity between SHIP1 and SHIP2: malachite green assay at 1 mM; for Inhibition of SHIP1: malachite green assay, compounds evaluated at 1 mM. The gist of the method: as §1
The test system of a further data set is mice. The note with it: treatment of mice; cited from earlier work.
A further data set can be described thus: solubility in water. Type of data set: physicochemical. The following applies: in words.

The IC50 is the concentration needed to halve the response being measured. With `CC(C)CCC[C@@H](C)[C@H]1CC[C@H]2[C@@H]3CCC4C[C@H](N)CC[C@]4(C)[C@H]3CC[C@]12C.Cl` (stereo partly drawn) [Compound 1, 3α-Aminocholestane Hydrochloride], the “Inhibition of SHIP2” value on SHIP2 [1] was “significant activity”. Also, the concentration for half-maximal inhibition (IC50) at SHIP1 [2] was roughly 10 µM. In addition, the “selectivity between the two SHIP paralogs” value on SHIP1 [3] was “some selectivity for SHIP1”. Besides, the “selective for SHIP1 over SHIP2” value on SHIP2 [4] is given as “at least 4 fold”. In the data set on microglial cell lines, the “microglial phagocytosis of dead neurons” value is listed as “much less effective”. Also, in “solubility in DMSO”, the “solubility in DMSO” value was “insoluble in DMSO”. The “solubility in DMSO” value in the data set “solubility in DMSO” (listed as 3AC) is listed as “nearly insoluble in DMSO”. Moreover, on SHIP1 [5], the “selectivity between SHIP1 and SHIP2” value is “more selectivity for SHIP1”; the “Inhibition of SHIP1” value is given as “significant activity”. Further, in the data set with mice, the in vivo bioactivity entry is listed as “in vivo bioactivity comparable to genetic phenotypes observed in SHIP knockout mice”.
In the case of `CC(C)CCCC(C)C1CCC2C3CCC4CC(N)CCC4(C)C3CCC12C.Cl` (stereo not shown) [Compound 11], at SHIP2 [1], the “Inhibition of SHIP2” value is “significant activity”. In addition, the “Inhibition of SHIP1” value at SHIP1 [5] is listed as “significant activity”.
In the case of `CC(C)CCC[C@@H](C)[C@H]1CC[C@H]2[C@@H]3CC[C@H]4C[C@H](NS(C)(=O)=O)CC[C@]4(C)[C@H]3CC[C@]12C` [Compound 12], the “Inhibition of SHIP2” value on SHIP2 [1] was “inactive”. Moreover, at SHIP1 [5], the “Inhibition of SHIP1” value was “inactive”.
On to `CC(=O)NC1CCC2(C)C(CCC3C2CCC2(C)C(C(C)CCCC(C)C)CCC32)C1` (stereo not shown) [Compound 13], for which, at SHIP2 [1], the “Inhibition of SHIP2” value was “inactive”. Moreover, the “Inhibition of SHIP1” value on SHIP1 [5] was “inactive”.
Take `CC(C)CCC[C@@H](C)[C@H]1CC[C@H]2[C@@H]3CC[C@H]4C[C@H](N(C)C)CC[C@]4(C)[C@H]3CC[C@]12C` [Compound 15]: the “Inhibition of SHIP2” value on SHIP2 [1] is on record as “significantly less effect”. On SHIP1 [5], the “selectivity between SHIP1 and SHIP2” value is reported as “selective inhibition of SHIP1”; the “Inhibition of SHIP1” value is “active”.
Turning to `CC(C)CCCC(C)C1CCC2C3CCC4CC(O)C(N)CC4(C)C3CCC12C` (stereo not shown) [Compound 37], the “Inhibition of SHIP1” value on SHIP1 [5] is on record as “significant inhibition of SHIP1”. Moreover, the solubility in water entry in “solubility in water” was “insoluble in water”.
`CC(C)CCC[C@@H](C)[C@H]1CC[C@H]2[C@@H]3CC[C@H]4CC(N)C(N)C[C@]4(C)[C@H]3CC[C@]12C` (stereo partly shown) [Compound 45]: the solubility in water result in “solubility in water” is “insoluble in water”.
`CC(C)CCC[C@@H](C)[C@H]1CC[C@H]2[C@@H]3CC[C@H]4C[C@@H](N)[C@H](N)C[C@]4(C)[C@H]3CC[C@]12C` [Compound 47]: at SHIP2 [1], the “Inhibition of SHIP2” value is on record as “least effective inhibitors”. Besides, the “Inhibition of SHIP1” value at SHIP1 [5] is reported as “least effective inhibitors”. In addition, in the data set “solubility in water”, the solubility in water result was “insoluble in water”.
